According to ChEMBL document CHEMBL3351780, “Novel hybrids of metronidazole and quinolones: synthesis, bioactive evaluation, cytotoxicity, preliminary antimicrobial mechanism and effect of metal ions on their transportation by human serum albumin” (Eur J Med Chem, 2014):
Values after ≈ are worked out from the molar mass of the structure shown.

Tests used:
Streptococcus pneumoniae = assay: Antibacterial activity against Streptococcus pneumoniae by two-fold serial dilution method; format: functional
Outline: (§1)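 Standard two-fold serial dilution in 96-well microtest plates following NCCLS. Top dilutions printed as 32, 16, 8, 4, 2, 1, 0.5 ug/mL. Wells inoculated and held at 37 °C for 24 h. Growth judged visually and by spectrophotometer, in triplicate. MIC is the lowest concentration giving complete growth inhibition.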

Micrococcus luteus = assay: Antibacterial activity against Micrococcus luteus by two-fold serial dilution method; format: functional; outline: as §1
Staphylococcus aureus [1] = assay: Antibacterial activity against methicillin-resistant Staphylococcus aureus N315 by two-fold serial dilution method; format: functional
Outline: (§2)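 MIC read as the lowest concentration giving complete growth inhibition. Two-fold serial dilutions were made in 96-well plates following NCCLS, giving a series down to 0.5 µg/mL (…32, 16, 8, 4, 2, 1, 0.5). Plates were inoculated and incubated at 37 °C for 24 h. A DMSO-with-inoculum control without drug was included. Growth was monitored visually and spectrophotometrically, in triplicate.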

Staphylococcus aureus [2] = assay: Antibacterial activity against Staphylococcus aureus ATCC 25923 by two-fold serial dilution method; format: functional; outline: as §1
Bacillus spizizenii = assay: Antibacterial activity against Bacillus subtilis ATCC 6633 by two-fold serial dilution method; format: functional; outline: as §1
Pseudomonas aeruginosa = assay: Antibacterial activity against Pseudomonas aeruginosa by two-fold serial dilution method; format: functional; outline: as §1
Escherichia coli = assay: Antibacterial activity against Escherichia coli DH52 by two-fold serial dilution method; format: functional; outline: as §1
Shigella dysenteriae = assay: Antibacterial activity against Shigella dysenteriae by two-fold serial dilution method; format: functional; outline: as §2
[3] = Antibacterial activity against Eberthella typhosa by two-fold serial dilution method; format: functional; outline: as §2
Cyberlindnera jadinii = assay: Antifungal activity against Candida utilis after 24 hrs by microbroth dilution method; format: functional; conditions: Williopsis jadinii
Outline: (§3)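 Spore suspension prepared in sterile distilled water from one-day-old cultures on Sabouraud agar, final 1-5 x 10^3 spores/mL. Compounds were serially diluted in RPMI 1640 to give eleven dilutions. Incubation at 35 °C for 24 h. Growth read visually and spectrophotometrically, in triplicate. MIC is the lowest concentration with complete inhibition.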

Saccharomyces cerevisiae = assay: Antifungal activity against Saccharomyces cerevisiae after 24 hrs by microbroth dilution method; format: functional; outline: as §3
Candida albicans = assay: Antifungal activity against Candida albicans ATCC 76615 after 24 hrs by microbroth dilution method; format: functional; conditions: ATCC 76615, 24 h; outline: as §3
Pichia norvegensis = assay: Antifungal activity against Candida mycoderma after 24 hrs by microbroth dilution method; format: functional
[4] = Cytotoxicity against human A549 cells assessed as cell viability at 256 ug/ml after 24 hrs by CCK-8 assay; format: cell-based; conditions: read-out: Activity
Outline: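 A549 cells were plated and allowed to attach for 24 h, then medium with the compound was added. The compound came from DMSO stocks diluted in medium to 8, 16, 32, 64, 128 and 256 µg/mL. Cells were kept at 37 °C in 5% CO2. Viability was read by CCK-8 absorbance at 450 nm against a drug-free control, three replicates.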

[5] = Dissociation constant, pKa of the compound by UV-spectroscopy; format: physicochemical
Outline: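 DMSO stock at 4.0 × 10^-3 mol/L added to 2 mL of buffer, then shaken 10 min at room temperature. Buffers were acetate (pH 4.0–5.0), MES (5.5–6.5), HEPES (7.0–8.0) and CHES (8.5–9.4), each from 500 mM stocks. Scans ran 210–400 nm and were normalized. Absolute differences from the acid spectrum were summed at 244 and 308 nm, plotted against pH and fitted to obtain pKa.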

[6] = Octanol-water partition co-efficient, log P of the compound by shake flask method; format: physicochemical
[7] = Aqueous solubility of the compound by UV-spectrophotometry; format: physicochemical
Aspergillus flavus = assay: Antifungal activity against Aspergillus flavus ATCC 96918 after 24 hrs by microbroth dilution method

| Structure (SMILES) | MIC (Streptococcus pneumoniae) | MIC (Micrococcus luteus) | MIC (Staphylococcus aureus [1]) | MIC (Staphylococcus aureus [2]) | MIC (Bacillus spizizenii) | MIC (Pseudomonas aeruginosa) | MIC (Escherichia coli) | MIC (Shigella dysenteriae) | MIC [3] | MIC (Cyberlindnera jadinii) | MIC (Saccharomyces cerevisiae) | MIC (Candida albicans) | MIC (Pichia norvegensis) | viability at 24 h, 256 ug/ml [4] | pKa [5] | logP [6] | solubility [7] | MIC (Aspergillus flavus) |
| --- | --- | --- | --- | --- | --- | --- | --- | --- | --- | --- | --- | --- | --- | --- | --- | --- | --- | --- |
| Cc1ccc2c(c1)c(=O)c(C(=O)O)cn2CC(O)Cn1c([N+](=O)[O-])cnc1C (configuration not stated) | 4 µg/mL (≈ 10.4 µM) | 1 µg/mL (≈ 2.59 µM) | 4 µg/mL (≈ 10.4 µM) | 8 µg/mL (≈ 20.7 µM) | 8 µg/mL (≈ 20.7 µM) | 2 µg/mL (≈ 5.18 µM) | 1 µg/mL (≈ 2.59 µM) | 8 µg/mL (≈ 20.7 µM) | 8 µg/mL (≈ 20.7 µM) | 512 µg/mL (≈ 1330 µM) | 2 µg/mL (≈ 5.18 µM) | 16 µg/mL (≈ 41.4 µM) | 256 µg/mL (≈ 663 µM) | > 83% | 6.43 | -0.03 | 390 µg/mL (≈ 1010 µM) | – |
| COc1ccc2c(c1)c(=O)c(C(=O)O)cn2CC(O)Cn1cnc([N+](=O)[O-])c1 (configuration not stated) | 64 µg/mL (≈ 165 µM) | 256 µg/mL (≈ 659 µM) | 16 µg/mL (≈ 41.2 µM) | 64 µg/mL (≈ 165 µM) | 16 µg/mL (≈ 41.2 µM) | 128 µg/mL (≈ 330 µM) | 64 µg/mL (≈ 165 µM) | 16 µg/mL (≈ 41.2 µM) | 32 µg/mL (≈ 82.4 µM) | 128 µg/mL (≈ 330 µM) | 512 µg/mL (≈ 1320 µM) | 128 µg/mL (≈ 330 µM) | 128 µg/mL (≈ 330 µM) | – | – | – | – | – |
| Cc1ncc([N+](=O)[O-])n1CC(O)Cn1cc(C(=O)O)c(=O)c2cc(F)ccc21 (configuration not stated) | 8 µg/mL (≈ 20.5 µM) | 2 µg/mL (≈ 5.12 µM) | 2 µg/mL (≈ 5.12 µM) | 8 µg/mL (≈ 20.5 µM) | 16 µg/mL (≈ 41 µM) | 4 µg/mL (≈ 10.2 µM) | 8 µg/mL (≈ 20.5 µM) | 1 µg/mL (≈ 2.56 µM) | 32 µg/mL (≈ 82 µM) | 512 µg/mL (≈ 1310 µM) | 64 µg/mL (≈ 164 µM) | 128 µg/mL (≈ 328 µM) | 256 µg/mL (≈ 656 µM) | – | 5.18 | -0.13 | 380 µg/mL (≈ 974 µM) | – |
| Cc1ncc([N+](=O)[O-])n1CC(O)Cn1cc(C(=O)O)c(=O)c2cccc(F)c21 (configuration not stated) | 32 µg/mL (≈ 82 µM) | 4 µg/mL (≈ 10.2 µM) | 4 µg/mL (≈ 10.2 µM) | 8 µg/mL (≈ 20.5 µM) | 16 µg/mL (≈ 41 µM) | 2 µg/mL (≈ 5.12 µM) | 4 µg/mL (≈ 10.2 µM) | 8 µg/mL (≈ 20.5 µM) | 4 µg/mL (≈ 10.2 µM) | 256 µg/mL (≈ 656 µM) | 64 µg/mL (≈ 164 µM) | 256 µg/mL (≈ 656 µM) | 512 µg/mL (≈ 1310 µM) | – | 5.12 | -0.13 | 390 µg/mL (≈ 999 µM) | – |
| CCOC(=O)c1cn(CC2CO2)c2c(Cl)cc(Cl)cc2c1=O (racemic) | – | – | – | – | 2 µg/mL (≈ 5.84 µM) | – | – | – | 2 µg/mL (≈ 5.84 µM) | 512 µg/mL (≈ 1500 µM) | – | – | 1 µg/mL (≈ 2.92 µM) | – | – | – | – | 512 µg/mL (≈ 1500 µM) |
| O=C(O)c1cn(CC(O)Cn2cnc([N+](=O)[O-])c2)c2c(F)cc(F)cc2c1=O (configuration not stated) | 16 µg/mL (≈ 40.6 µM) | 8 µg/mL (≈ 20.3 µM) | 16 µg/mL (≈ 40.6 µM) | 16 µg/mL (≈ 40.6 µM) | 8 µg/mL (≈ 20.3 µM) | 32 µg/mL (≈ 81.2 µM) | 32 µg/mL (≈ 81.2 µM) | 32 µg/mL (≈ 81.2 µM) | 32 µg/mL (≈ 81.2 µM) | 256 µg/mL (≈ 649 µM) | 256 µg/mL (≈ 649 µM) | 16 µg/mL (≈ 40.6 µM) | 64 µg/mL (≈ 162 µM) | – | – | – | – | – |
| Cc1ncc([N+](=O)[O-])n1CC(O)Cn1cc(C(=O)O)c(=O)c2cc(F)cc(F)c21 (configuration not stated) | 16 µg/mL (≈ 39.2 µM) | 2 µg/mL (≈ 4.9 µM) | 2 µg/mL (≈ 4.9 µM) | 16 µg/mL (≈ 39.2 µM) | 4 µg/mL (≈ 9.8 µM) | 2 µg/mL (≈ 4.9 µM) | 4 µg/mL (≈ 9.8 µM) | 4 µg/mL (≈ 9.8 µM) | 16 µg/mL (≈ 39.2 µM) | 512 µg/mL (≈ 1250 µM) | 64 µg/mL (≈ 157 µM) | 32 µg/mL (≈ 78.4 µM) | 128 µg/mL (≈ 313 µM) | – | 5.33 | -0.21 | 570 µg/mL (≈ 1400 µM) | – |
| COc1ccc2c(c1)c(=O)c(C(=O)O)cn2CC(O)Cn1c([N+](=O)[O-])cnc1C (configuration not stated) | 64 µg/mL (≈ 159 µM) | 512 µg/mL (≈ 1270 µM) | 8 µg/mL (≈ 19.9 µM) | 32 µg/mL (≈ 79.5 µM) | 32 µg/mL (≈ 79.5 µM) | 512 µg/mL (≈ 1270 µM) | 64 µg/mL (≈ 159 µM) | 32 µg/mL (≈ 79.5 µM) | 8 µg/mL (≈ 19.9 µM) | 128 µg/mL (≈ 318 µM) | 256 µg/mL (≈ 636 µM) | 128 µg/mL (≈ 318 µM) | 512 µg/mL (≈ 1270 µM) | – | 5.72 | -0.24 | 400 µg/mL (≈ 994 µM) | – |
